Test results published in ChEMBL document CHEMBL1126297, “Synthesis and evaluation of analogues of (Z)-1-(4-methoxyphenyl)-2-(3,4,5-trimethoxyphenyl)ethene as potential cytotoxic and antimitotic agents” (J Med Chem, 1992).

Legend:
Format in all cases: functional
MLM = test: Cytotoxicity against human MLM melanoma cell line.; conditions: read-out: ED50 (the source's name)
Method in brief: (§1)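 MTT colorimetric assay run in the Purdue Cell Culture Laboratory. Poorly water-soluble compounds were serially diluted in DMSO and added as 0.5 μL aliquots per well. Cells were incubated with compound for 6 days before MTT was added. […] The reported ED50 is the mean of two determinations.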

SK-MEL-5 = test: Compound was evaluated for cytotoxicity against human SKMEL-5 melanoma cell line.; conditions: read-out: ED50 (the source's name); method in brief: as §1
A549 = test: Compound was evaluated for cytotoxicity against human A-549 non-small cell lung cancer cell line.; conditions: read-out: ED50 (the source's name); method in brief: as §1
Bos taurus = species: Bos taurus; test: Inhibition of tubulin polymerization
Method in brief: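 Bovine brain tubulin, purified to electrophoretic homogeneity, was preincubated at 37 °C with a range of compound concentrations and then chilled on ice. GTP was added and polymerization followed at 37 °C by turbidity at 350 nm. Extent was read at 20 min against two controls per experiment, and IC50 was determined graphically. Actives were run in ≥3 independent assays, inactives (IC50 > 40 μM) in ≥2.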

MCF7 = test: Cytotoxicity against human MCF-7 breast cancer cell line.; conditions: read-out: ED50 (the source's name); method in brief: as §1
HT-29 = test: Cytotoxicity against human HT-29 colon cell line.; conditions: read-out: ED50 (the source's name); method in brief: as §1

Compound COc1cc(/C=C/c2ccc(SC)cc2)cc(OC)c1OC has an EC50 (MLM) of 7.3 µM, an EC50 (SK-MEL-5) of 0.28 µM and an EC50 (A549) of 0.47 µM. It also gave an IC50 (Bos taurus) of over 40 µM, an EC50 (MCF7) of 0.059 µM and an EC50 (HT-29) of 0.083 µM.

In the case of COc1cc(/C=C/c2ccc(C)cc2)cc(OC)c1OC, the EC50 (MLM) is reported as 6.3 µM, the EC50 (SK-MEL-5) is reported as 0.8 µM and the EC50 (A549) is reported as 1.1 µM. It also gave an IC50 (Bos taurus) of over 40 µM, an EC50 (MCF7) of 1.9 µM and an EC50 (HT-29) of 0.9 µM.

COc1cc(CCc2ccc(OCCN(C)C)cc2)cc(OC)c1OC gave an EC50 (MLM) of over 25 µM, an EC50 (SK-MEL-5) of 11.4 µM and an EC50 (A549) of over 25 µM. It also gave an IC50 (Bos taurus) of over 40 µM, an EC50 (MCF7) of 10.3 µM and an EC50 (HT-29) of 9.8 µM.

Work on COc1cc(/C=C/c2ccc(C(C)C)cc2)cc(OC)c1OC yielded an EC50 (MLM) of over 25 µM, an EC50 (SK-MEL-5) of 11.1 µM and an EC50 (A549) of 9.8 µM. The IC50 (Bos taurus) was over 40 µM, the EC50 (MCF7) was 18.4 µM and the EC50 (HT-29) was 6.8 µM.

With COC(=O)/C(=C/c1cccc(OC)c1)c1cc(OC)c(OC)c(OC)c1 the EC50 (MLM) was 15.5 µM, the EC50 (SK-MEL-5) was 1.5 µM and the EC50 (A549) was 1.3 µM. For the same compound, the IC50 (Bos taurus) was over 40 µM, the EC50 (MCF7) was 1.3 µM and the EC50 (HT-29) was 0.7 µM.

Compound COC(=O)C(Cc1cc(OC)c(OC)c(OC)c1)c1ccc(OC)cc1 (stereo not drawn) has an EC50 (MLM) of over 25 µM, an EC50 (SK-MEL-5) of over 25 µM and an EC50 (A549) of over 25 µM. The IC50 (Bos taurus) was over 40 µM, the EC50 (MCF7) was over 25 µM and the EC50 (HT-29) was over 25 µM.

For COc1ccc(/C=C/c2cc(OC)c(O[Si](C)(C)C(C)(C)C)c(OC)c2)cc1, the EC50 (MLM) was over 25 µM, the EC50 (SK-MEL-5) was over 25 µM and the EC50 (A549) was over 25 µM. It also gave an IC50 (Bos taurus) of over 40 µM, an EC50 (MCF7) of over 25 µM and an EC50 (HT-29) of over 25 µM.

In the case of COc1ccc(/C=C\c2cc(OC)c(OCc3ccccc3)c(OC)c2)cc1, the EC50 (MLM) is reported as over 25 µM, the EC50 (SK-MEL-5) is reported as 0.61 µM and the EC50 (A549) is reported as 1.04 µM. The IC50 (Bos taurus) was over 40 µM, the EC50 (MCF7) was 1.92 µM and the EC50 (HT-29) was 0.95 µM.

COc1ccc2ccc3cc(OC)c(OC)c(OC)c3c2c1 showed an EC50 (MLM) of over 25 µM, an EC50 (SK-MEL-5) of 12.5 µM and an EC50 (A549) of over 25 µM. The IC50 (Bos taurus) was over 40 µM, the EC50 (MCF7) was over 25 µM and the EC50 (HT-29) was 1.1 µM.

In the case of COc1ccc(/C=C\c2cc(OC)c(OC(C)=O)c(OC)c2)cc1, the EC50 (MLM) is reported as over 25 µM, the EC50 (SK-MEL-5) is reported as 0.6 µM and the EC50 (A549) is reported as 21.5 µM. The IC50 (Bos taurus) was 24 µM, the EC50 (MCF7) was over 25 µM and the EC50 (HT-29) was 8.7 µM.

Work on COc1ccc(/C=C/c2cc(OC)c(OCc3ccccc3)c(OC)c2)cc1 yielded an EC50 (MLM) of over 25 µM, an EC50 (SK-MEL-5) of over 25 µM and an EC50 (A549) of over 25 µM. The IC50 (Bos taurus) was over 40 µM, the EC50 (MCF7) was over 25 µM and the EC50 (HT-29) was 17.8 µM.

In the case of COc1cc(/C=C\c2ccc(C(C)(C)C)cc2)cc(OC)c1OC, the EC50 (MLM) is reported as 4.32 µM, the EC50 (SK-MEL-5) is reported as 0.21 µM and the EC50 (A549) is reported as 1.02 µM. For the same compound, the IC50 (Bos taurus) was over 40 µM, the EC50 (MCF7) was 1.57 µM and the EC50 (HT-29) was 0.88 µM.

Work on CCN(CC)CCOc1ccc(CCc2cc(OC)c(OC)c(OC)c2)cc1 yielded an EC50 (MLM) of over 25 µM, an EC50 (SK-MEL-5) of 8.5 µM and an EC50 (A549) of 6.8 µM. The IC50 (Bos taurus) was over 40 µM, the EC50 (MCF7) was 4.3 µM and the EC50 (HT-29) was 5.2 µM.

Compound CCc1ccc(/C=C\c2cc(OC)c(OC)c(OC)c2)cc1 has an EC50 (MLM) of 0.0075 µM, an EC50 (SK-MEL-5) of 0.00086 µM and an EC50 (A549) of 0.012 µM. For the same compound, the IC50 (Bos taurus) was 3.4 µM, the EC50 (MCF7) was 0.072 µM and the EC50 (HT-29) was 0.0027 µM.

Compound COc1cc(/C=C\c2ccc(SC)cc2)cc(OC)c1OC has an EC50 (MLM) of 0.0033 µM, an EC50 (SK-MEL-5) of 4e-06 µM and an EC50 (A549) of 0.00019 µM. The IC50 (Bos taurus) was 6.2 µM, the EC50 (MCF7) was 0.0054 µM and the EC50 (HT-29) was 1.8e-06 µM.

Compound CCNC(=O)/C(=C/c1ccc(OC)cc1)c1cc(OC)c(OC)c(OC)c1 has an EC50 (MLM) of over 25 µM, an EC50 (SK-MEL-5) of 7.05 µM and an EC50 (A549) of 3.4 µM. For the same compound, the IC50 (Bos taurus) was over 40 µM, the EC50 (MCF7) was 3.7 µM and the EC50 (HT-29) was 1.8 µM.

CCCOc1ccc(CCc2cc(OC)c(OC)c(OC)c2)cc1 was tested, and the EC50 (MLM) was 15 µM, the EC50 (SK-MEL-5) was 6.7 µM and the EC50 (A549) was 7.2 µM. The IC50 (Bos taurus) was over 40 µM, the EC50 (MCF7) was 3.9 µM and the EC50 (HT-29) was 6.4 µM.

In the case of COc1ccc(/C=C(/C(=O)O)c2cc(OC)c(OC)c(OC)c2)cc1, the EC50 (MLM) is reported as over 25 µM, the EC50 (SK-MEL-5) is reported as 9.1 µM and the EC50 (A549) is reported as 13.9 µM. The IC50 (Bos taurus) was over 40 µM, the EC50 (MCF7) was 12.8 µM and the EC50 (HT-29) was 8.4 µM.
